Results on 21 compounds are retold here after ChEMBL document CHEMBL2396638, “Structure-activity relationship studies and sleep-promoting activity of novel 1-chloro-5,6,7,8-tetrahydroimidazo[1,5-a]pyrazine derivatives as dual orexin receptor antagonists. Part 2” (Bioorg Med Chem Lett, 2013).

Each structure is given as a SMILES string.

Series [1] can be described thus: Ratio of drug level from brain to plasma in Wistar rat at 100 mg/kg, po after 3 hrs. The class given is ADME, organism-based. More on the design: dose 100 mg/kg, route oral. The following applies: read-out: BPR. In outline: (§1)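 Male Wistar rats on 12 h light/dark cycle dosed orally at 100 mg/kg in PEG-400. Plasma and brain collected from the same animal at 3 h (±5 min). Blood drawn from caudal vena cava into EDTA and centrifuged for plasma. Brain taken after cardiac perfusion with 0.9% NaCl and homogenized in one volume cold phosphate buffer pH 7.4.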

Series [2] is described as follows: Plasma concentration in Wistar rat at 100 mg/kg, po after 3 hrs. The class given is ADME, organism-based. More on the design: dose 100 mg/kg, route oral. In outline:
as §1

Series [3] can be described thus: Drug uptake in Wistar rat brain at 100 mg/kg, po after 3 hrs. The note with it: read-out: Drug uptake. It counts as ADME, organism-based. Also on record: dose 100 mg/kg, route oral. In outline:
as §1

In another series the target is T1, Orexin receptor type 2 (Homo sapiens, UniProt O43614).
T1 sequence (O43614 whole entry): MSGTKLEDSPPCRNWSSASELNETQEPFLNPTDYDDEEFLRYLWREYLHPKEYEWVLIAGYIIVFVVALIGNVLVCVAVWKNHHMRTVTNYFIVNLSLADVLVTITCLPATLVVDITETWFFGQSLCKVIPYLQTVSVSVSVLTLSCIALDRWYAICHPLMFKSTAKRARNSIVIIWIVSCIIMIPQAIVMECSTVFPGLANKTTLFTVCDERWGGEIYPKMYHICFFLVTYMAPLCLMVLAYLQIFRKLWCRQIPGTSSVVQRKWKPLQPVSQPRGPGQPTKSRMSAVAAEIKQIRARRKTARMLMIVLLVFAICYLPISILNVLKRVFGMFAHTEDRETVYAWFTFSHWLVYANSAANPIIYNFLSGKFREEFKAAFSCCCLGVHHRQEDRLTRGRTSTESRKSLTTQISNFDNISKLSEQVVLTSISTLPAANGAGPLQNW
In words: Antagonist activity at human OX2R expressed in CHO cells assessed as inhibition of calcium mobilization by FLIPR assay. It counts as functional, cell-based. In outline:
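CHO cells stably expressing human OX2R, loaded with fluo-3 AM calcium dye at 37 °C in 5% CO2, then washed. Antagonist added at varying concentrations before an approximate EC80 of orexin A. Ca2+ mobilization read by FLIPR; IC50 taken as concentration inhibiting 50% of the orexin A-induced calcium response.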

Series [4] deals with T2, Orexin/Hypocretin receptor type 1 (Homo sapiens, UniProt O43613).
T2 sequence (O43613 whole entry): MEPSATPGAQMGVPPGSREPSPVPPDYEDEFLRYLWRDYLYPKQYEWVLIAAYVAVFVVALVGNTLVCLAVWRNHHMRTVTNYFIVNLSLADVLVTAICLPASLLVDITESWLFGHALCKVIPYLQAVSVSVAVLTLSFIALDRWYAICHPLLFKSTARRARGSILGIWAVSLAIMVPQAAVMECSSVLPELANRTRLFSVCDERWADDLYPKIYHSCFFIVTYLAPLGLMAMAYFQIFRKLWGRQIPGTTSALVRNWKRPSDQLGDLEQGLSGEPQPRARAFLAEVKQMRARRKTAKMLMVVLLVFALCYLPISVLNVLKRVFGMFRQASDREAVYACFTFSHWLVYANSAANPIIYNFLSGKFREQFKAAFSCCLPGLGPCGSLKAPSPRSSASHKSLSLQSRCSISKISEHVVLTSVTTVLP
In words: Antagonist activity at human OX1R expressed in CHO cells assessed as inhibition of calcium mobilization by FLIPR assay. It counts as functional, cell-based. On the technique in general: Calcium assays in cells follow changes in intracellular calcium, usually with a dye or a luminescent sensor.

The subject of series [5] is Rattus norvegicus. In words: Sleep-promoting activity in Wistar rat electroencephalographic model assessed as increase in time spent in rapid eye movement sleep at 100 mg/kg, po measured over 12 hrs relative to vehicle-treated control. The class given is functional. The method, boiled down: (§2)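 Freely moving adult male Wistar rats carrying radiotelemetric implants recording EEG, EMG and locomotor activity in the home cage. Oral dose of 100 mg/kg in 100% PEG-400 given at the start of the dark phase. Crossover design with 12 or 16 rats per group and at least 4-day washout. Read-outs over the 12 h night versus vehicle; means ± SEM, paired t-test.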

Series [6] concerns Rattus norvegicus. In words: Sleep-promoting activity in Wistar rat electroencephalographic model assessed as time spent in non-rapid eye movement sleep at 100 mg/kg, po measured over 12 hrs relative to total sleep time (reference value: 85.4 to 87.3%). It counts as functional. The method, boiled down: as §2
Series [7] has as its system Rattus norvegicus. In words: Sleep-promoting activity in Wistar rat electroencephalographic model assessed as time spent in rapid eye movement sleep at 100 mg/kg, po measured over 12 hrs relative to total sleep time (reference value: 12.7 to 14.6%). The class given is functional. In outline: as §2
The subject of series [8] is Rattus norvegicus. In words: Sleep-promoting activity in Wistar rat electroencephalographic model assessed as increase in time spent in non-rapid eye movement sleep at 100 mg/kg, po measured over 12 hrs relative to vehicle-treated control. It counts as functional. The method, boiled down:
as §2

In series [9] the test system is Rattus norvegicus. In words: Sleep-promoting activity in Wistar rat electroencephalographic model assessed as reduction of time spent in active wake at 100 mg/kg, po measured over 12 hrs relative to vehicle-treated control. It counts as functional. Also on record: scale not given: the % may be the effect or the level left. The method, boiled down:
as §2

For series [10], the system named is Rattus norvegicus. In words: Sleep-promoting activity in Wistar rat electroencephalographic model assessed as decrease in home cage activity at 100 mg/kg, po measured over 12 hrs relative to vehicle-treated control. It counts as functional. Also on record: scale not given: the % may be the effect or the level left. In outline:
as §2

In series [11] the test system is MDR1 (human). In words: Efflux ratio of apparent permeability […] to apical side in MDCK cells expressing human MDR1. The class given is ADME, cell-based, Canis lupus familiaris. The note with it: dog.
Series [12] deals with MDR1 (human). In words: Apparent permeability across basolateral to apical side in MDCK cells expressing human MDR1. The class given is ADME, cell-based, Canis lupus familiaris. The note with it: dog.
For series [13], the system named is MDR1 (human). In words: Apparent permeability across apical to basolateral side in MDCK cells expressing human MDR1. The class given is ADME, cell-based, Canis lupus familiaris. The note with it: dog.

A word on the IC50: it is the point on the concentration scale where inhibition reaches its midpoint. Turning to `CNC(=O)[C@@H](c1ccccc1)N1CCn2c(C3CC3)nc(Cl)c2[C@@H]1CCc1ccc(C(F)(F)F)cc1F`, in series [1], the Kp at 3 h came out at 0.05. In addition, the concentration at 3 h in series [2] was 6.76 µM; in series [3], 338 nM. Moreover, the IC50 on Orexin receptor type 2 was determined as 26 nM; in series [4], 94 nM.

For the compound `CCc1nc(Cl)c2n1CCN([C@@H](C(=O)NC)c1ccccc1)[C@H]2CCc1ccc(OC(F)(F)F)cc1`, the results for the half-maximal inhibitory concentration (IC50) (at Orexin receptor type 2; in series [4]) were 18 nM and 203 nM, respectively.

Regarding `CNC(=O)[C@@H](c1ccccc1)N1CCn2c(C3CC3)nc(Cl)c2[C@@H]1CCc1ccc(C(F)(F)F)cc1`, the IC50 in series [4] was determined as 30 nM.

For the compound `CCc1nc(Cl)c2n1CCN([C@@H](C(=O)NC)c1ccccc1)[C@H]2CCc1ccc(C#N)cc1`, the concentration for half-maximal inhibition (IC50) at Orexin receptor type 2 amounted to 16 nM; in series [4] it was 3900 nM.

For `CNC(=O)[C@@H](c1ccccc1)N1CCc2cc(OC)c(OC)cc2[C@@H]1CCc1ccc(C(F)(F)F)cc1` [ALMOREXANT], the Activity with Rattus norvegicus [5] came out at 38%; in the series on Rattus norvegicus [6] it was 85.8%; with Rattus norvegicus [7] it was 14.2%; in the series with Rattus norvegicus [8], 20%; in the series on Rattus norvegicus [9], 20%; in the series with Rattus norvegicus [10], 43%.

For `CCc1nc(Cl)c2n1CCN([C@@H](C(=O)NC)c1ccccc1)[C@H]2CCc1ccc(C(F)(F)F)cc1F`, in series [1], the Kp at 3 h is 0.06. Besides, the concentration at 3 h was 6.42 µM in series [2] and 363 nM in [3]. Besides, the half-inhibitory concentration (IC50) was found to be 12 nM at Orexin receptor type 2 and 45 nM in [4].

`CCc1nc(Cl)c2n1CCN([C@@H](C(=O)NC)c1ccccc1)[C@H]2CCc1cccc(C(F)(F)F)c1`: the 50% inhibitory concentration (IC50) on Orexin receptor type 2 came out at 10 nM; in [4] it was 72 nM.

Turning to `CCc1nc(Cl)c2n1CCN([C@@H](C(=O)NC)c1ccccc1)[C@H]2CCc1ccc(C(F)(F)F)c(F)c1F`, the Kp at 3 h in series [1] turned out to be 0.1. The concentration at 3 h in series [2] was found to be 6.77 µM; in [3] it was 695 nM. The IC50 on Orexin receptor type 2 stood at 14 nM; in [4] it was 17 nM.

With `CCc1nc(Cl)c2n1CCN([C@@H](C(=O)NC)c1ccccc1)[C@H]2CCc1ccc(OC(F)F)cc1`, the IC50 at Orexin receptor type 2 was 1 nM; in [4], 74 nM.

With `CCc1nc(Cl)c2n1CCN([C@@H](C(=O)NC)c1ccccc1)[C@H]2COc1cccc(C(F)(F)F)c1`, the results for the IC50 (on Orexin receptor type 2; in [4]) were 4 nM and 312 nM, respectively.

`CNC(=O)[C@@H](c1ccccc1)N1CCn2c(C3CC3)nc(Cl)c2[C@@H]1CCc1ccc(C(F)(F)F)c(F)c1`: the Kp at 3 h in series [1] is 0.07. Further, the concentration at 3 h is 6.8 µM in [2] and 450 nM in series [3]. Also, the values for the half-inhibitory concentration (IC50) (at Orexin receptor type 2; in series [4]) were 10 nM and 53 nM, respectively.

On to `CCc1nc(Cl)c2n1CCN([C@@H](C(=O)NC)c1ccccc1)[C@H]2CCc1ccc(F)c(F)c1F`, for which the Kp at 3 h in series [1] is 0.05. Also, the concentration at 3 h came to 0.387 µM in series [2] and 18 nM in series [3]. Further, the IC50 on Orexin receptor type 2 stood at 5 nM; in series [4], 30 nM.

As to `CCc1nc(Cl)c2n1CCN([C@@H](C(=O)NC)c1ccccc1)[C@H]2CCc1cc(F)c(C(F)(F)F)c(F)c1`, the IC50 is 8 nM on Orexin receptor type 2 and 16 nM in [4].

Take `CCc1nc(Cl)c2n1CCN([C@@H](C(=O)NC)c1ccccc1)[C@H]2CCc1ccc(C(F)(F)F)c(Cl)c1`: the Kp at 3 h in [1] is 0.08. Further, the concentration at 3 h in [2] was determined as 1.6 µM; in series [3] it was 128 nM. Moreover, the IC50 stood at 18 nM at Orexin receptor type 2 and 20 nM in series [4].

In the case of `CCc1nc(Cl)c2n1CCN([C@@H](C(=O)NC)c1ccccc1)[C@H]2CCc1cc(F)c(C(F)(F)F)cc1F`, the IC50 at Orexin receptor type 2 is 17 nM; in series [4], 32 nM.

For `CCc1nc(Cl)c2n1CCN([C@@H](C(=O)NC)c1ccccc1)[C@H]2COc1ccc(C(F)(F)F)cc1`, the half-inhibitory concentration (IC50) is 9 nM on Orexin receptor type 2 and 431 nM in [4].

Turning to `CCc1nc(Cl)c2n1CCN([C@@H](C(=O)NC)c1ccccc1)[C@@H]2CCc1ccc(C(F)(F)F)c(F)c1`, the results for the half-maximal inhibitory concentration (IC50) (at Orexin receptor type 2; in [4]) were 227 nM and 547 nM, respectively.

With `CCc1nc(Cl)c2n1CCN([C@@H](C(=O)NC)c1ccccc1)[C@H]2CCc1cccc(C(F)(F)F)c1F`, the Kp at 3 h in [1] worked out at 0.07. In addition, the concentration at 3 h in [2] is 1.85 µM; in [3], 136 nM. Besides, the concentration for half-maximal inhibition (IC50) came to 9 nM at Orexin receptor type 2 and 16 nM in [4].

One may read the efflux ratio as the permeability from basolateral to apical divided by that in the opposite direction, in the common usage. The Papp B→A is the apparent permeability from the basolateral to the apical side of a cell layer. By Papp A→B is commonly meant how fast a substance crosses the layer from the apical side. As to `CCc1nc(Cl)c2n1CCN([C@@H](C(=O)NC)c1ccccc1)[C@H]2CCc1ccc(C(F)(F)F)c(F)c1`, the Activity in the series on Rattus norvegicus [5] turned out to be 9%; in the series on Rattus norvegicus [6], 86.2%; in the series with Rattus norvegicus [7], 13.8%; in the series with Rattus norvegicus [8] it was 16%; in the series on Rattus norvegicus [9], 13%; in the series on Rattus norvegicus [10], 36%. In addition, the efflux ratio in the series on MDR1 (human) [11] stood at 35. Also, the Papp B→A in the series on MDR1 (human) [12] was found to be 68.8 ×10⁻⁶ cm/s. Also, in the series with MDR1 (human) [13], the Papp A→B amounted to 1.98 ×10⁻⁶ cm/s. The Kp at 3 h in [1] worked out at 0.12. For the same compound, the concentration at 3 h is 9.81 µM in series [2] and 1220 nM in series [3]. Also, the IC50 at Orexin receptor type 2 came to 7 nM; in [4] it was 18 nM.

For the compound `CNC(=O)[C@@H](c1ccccc1)N1CCn2c(C3CC3)nc(Cl)c2[C@@H]1CCc1ccc(OC(F)F)c(F)c1`, the 50% inhibitory concentration (IC50) on Orexin receptor type 2 came to 2 nM; in series [4], 170 nM.

For `CCc1nc(Cl)c2n1CCN([C@@H](C(=O)NC)c1ccccc1)[C@H]2CCc1ccc(F)c(C(F)(F)F)c1`, the values for the IC50 (at Orexin receptor type 2; in series [4]) were 16 nM and 378 nM, respectively.
